Measured values taken from ChEMBL document CHEMBL2176954, “General synthesis of β-alanine-containing spider polyamine toxins and discovery of nephila polyamine toxins 1 and 8 as highly potent inhibitors of ionotropic glutamate receptors” (J Med Chem, 2012).

Legend:
Format in all cases: functional, cell-based, Oocyte
[1] = target: T1, Glutamate receptor ionotropic, kainate 1 (Rattus norvegicus, UniProt P22756); assay: Antagonist activity at rat GluK1 receptor expressed in Xenopus oocytes by two-electrode voltage-clamp at membrane potential -60 to -80 mV electrophysiology assay
How it was run: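 GluK1-expressing oocytes were clamped by two-electrode voltage clamp and given a maximally effective agonist concentration, then increasing toxin concentrations plus agonist. IC50 was determined at −60 mV and at −80 mV to assess voltage dependence of block. Values at −60 mV are means of 6 to 12 experiments.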

[2] = target: T1, Glutamate receptor ionotropic, kainate 1; assay: Antagonist activity at rat GluK1 receptor expressed in Xenopus oocytes at membrane potential -60 mV by two-electrode voltage-clamp electrophysiology assay
How it was run: (§1)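 Two-electrode voltage clamp at −60 mV on oocytes expressing the iGlu receptor subtype. Cells first received a maximally effective agonist concentration, then increasing toxin concentrations co-applied with agonist. IC50 values are means from 6 to 12 experiments, reported with 95% confidence intervals.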

Glutamate receptor 1 = Glutamate receptor 1 (Rattus norvegicus, UniProt P19490); assay: Antagonist activity at rat GluA1 receptor expressed in Xenopus oocytes at membrane potential -60 mV by two-electrode voltage-clamp electrophysiology assay; how it was run: as §1
[3] = target: Glutamate receptor ionotropic, NMDA 2A (Rattus norvegicus, UniProt P35439+Q00959); assay: Antagonist activity at rat glutamate N1/2A receptor expressed in Xenopus oocytes at membrane potential -60 mV by two-electrode voltage-clamp electrophysiology assay; how it was run: as §1
Sequence of Glutamate receptor ionotropic, NMDA 2A (Q00959 whole entry, one chain of several): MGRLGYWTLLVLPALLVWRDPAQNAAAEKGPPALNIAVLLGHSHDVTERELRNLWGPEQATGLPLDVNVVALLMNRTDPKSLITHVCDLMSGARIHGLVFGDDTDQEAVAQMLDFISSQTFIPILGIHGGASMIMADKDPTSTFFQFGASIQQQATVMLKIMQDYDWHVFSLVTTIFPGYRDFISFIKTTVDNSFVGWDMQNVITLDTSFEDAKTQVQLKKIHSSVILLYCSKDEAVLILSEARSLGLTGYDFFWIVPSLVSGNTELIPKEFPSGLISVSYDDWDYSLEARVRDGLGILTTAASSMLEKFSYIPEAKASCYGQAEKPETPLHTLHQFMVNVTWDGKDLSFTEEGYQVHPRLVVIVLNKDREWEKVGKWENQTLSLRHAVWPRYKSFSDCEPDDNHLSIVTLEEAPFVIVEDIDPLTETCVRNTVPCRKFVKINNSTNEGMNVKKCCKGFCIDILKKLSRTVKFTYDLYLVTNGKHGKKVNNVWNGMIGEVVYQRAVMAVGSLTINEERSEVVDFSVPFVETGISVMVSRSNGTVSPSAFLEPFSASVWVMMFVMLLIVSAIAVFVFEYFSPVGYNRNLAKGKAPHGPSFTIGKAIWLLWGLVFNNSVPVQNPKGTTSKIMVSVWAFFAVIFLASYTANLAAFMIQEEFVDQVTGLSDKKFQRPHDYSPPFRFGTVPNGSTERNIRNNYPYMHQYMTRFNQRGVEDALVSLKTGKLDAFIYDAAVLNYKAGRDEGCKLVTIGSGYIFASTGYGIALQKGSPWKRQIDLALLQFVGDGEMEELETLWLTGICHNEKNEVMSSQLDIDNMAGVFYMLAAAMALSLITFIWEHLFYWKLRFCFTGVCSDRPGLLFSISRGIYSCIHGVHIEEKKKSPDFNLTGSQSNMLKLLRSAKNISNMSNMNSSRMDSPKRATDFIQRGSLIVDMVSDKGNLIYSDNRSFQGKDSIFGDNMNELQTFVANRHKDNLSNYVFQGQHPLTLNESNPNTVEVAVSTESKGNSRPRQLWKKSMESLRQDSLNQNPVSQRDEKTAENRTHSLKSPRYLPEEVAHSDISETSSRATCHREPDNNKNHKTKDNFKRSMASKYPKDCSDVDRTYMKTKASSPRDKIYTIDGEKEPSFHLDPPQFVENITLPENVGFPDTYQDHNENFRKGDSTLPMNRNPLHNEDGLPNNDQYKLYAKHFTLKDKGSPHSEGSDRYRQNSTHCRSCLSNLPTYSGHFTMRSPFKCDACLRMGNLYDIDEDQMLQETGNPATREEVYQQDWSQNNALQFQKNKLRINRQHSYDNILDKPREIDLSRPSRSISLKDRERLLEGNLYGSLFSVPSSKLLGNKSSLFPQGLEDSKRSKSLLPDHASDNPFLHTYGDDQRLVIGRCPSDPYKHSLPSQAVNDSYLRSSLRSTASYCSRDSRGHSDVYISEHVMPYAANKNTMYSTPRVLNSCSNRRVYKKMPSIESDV

T1 sequence (P22756 whole entry): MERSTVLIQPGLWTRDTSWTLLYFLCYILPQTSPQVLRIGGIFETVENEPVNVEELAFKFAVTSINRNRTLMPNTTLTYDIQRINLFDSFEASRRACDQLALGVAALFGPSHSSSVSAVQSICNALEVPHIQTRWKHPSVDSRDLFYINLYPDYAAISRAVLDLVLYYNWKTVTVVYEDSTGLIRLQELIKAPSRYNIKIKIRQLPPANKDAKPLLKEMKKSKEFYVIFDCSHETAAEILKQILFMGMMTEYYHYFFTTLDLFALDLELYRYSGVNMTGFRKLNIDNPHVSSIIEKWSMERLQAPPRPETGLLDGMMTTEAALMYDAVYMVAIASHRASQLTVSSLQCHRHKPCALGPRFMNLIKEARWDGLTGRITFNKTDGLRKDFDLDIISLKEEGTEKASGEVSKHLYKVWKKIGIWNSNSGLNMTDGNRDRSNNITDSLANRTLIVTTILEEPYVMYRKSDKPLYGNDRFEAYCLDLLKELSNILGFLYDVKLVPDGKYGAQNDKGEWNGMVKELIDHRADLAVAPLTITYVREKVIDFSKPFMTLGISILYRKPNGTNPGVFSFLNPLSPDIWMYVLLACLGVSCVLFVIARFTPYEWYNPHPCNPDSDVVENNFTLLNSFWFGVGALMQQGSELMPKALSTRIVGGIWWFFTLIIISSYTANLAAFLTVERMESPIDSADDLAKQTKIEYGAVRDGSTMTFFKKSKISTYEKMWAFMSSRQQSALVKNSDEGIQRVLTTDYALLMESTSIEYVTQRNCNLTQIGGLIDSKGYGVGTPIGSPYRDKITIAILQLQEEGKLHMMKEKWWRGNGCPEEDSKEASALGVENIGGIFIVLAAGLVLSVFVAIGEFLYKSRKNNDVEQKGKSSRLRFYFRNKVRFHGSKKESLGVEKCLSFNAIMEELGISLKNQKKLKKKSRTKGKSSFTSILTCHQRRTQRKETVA
Sequence of Glutamate receptor 1 (P19490 whole entry): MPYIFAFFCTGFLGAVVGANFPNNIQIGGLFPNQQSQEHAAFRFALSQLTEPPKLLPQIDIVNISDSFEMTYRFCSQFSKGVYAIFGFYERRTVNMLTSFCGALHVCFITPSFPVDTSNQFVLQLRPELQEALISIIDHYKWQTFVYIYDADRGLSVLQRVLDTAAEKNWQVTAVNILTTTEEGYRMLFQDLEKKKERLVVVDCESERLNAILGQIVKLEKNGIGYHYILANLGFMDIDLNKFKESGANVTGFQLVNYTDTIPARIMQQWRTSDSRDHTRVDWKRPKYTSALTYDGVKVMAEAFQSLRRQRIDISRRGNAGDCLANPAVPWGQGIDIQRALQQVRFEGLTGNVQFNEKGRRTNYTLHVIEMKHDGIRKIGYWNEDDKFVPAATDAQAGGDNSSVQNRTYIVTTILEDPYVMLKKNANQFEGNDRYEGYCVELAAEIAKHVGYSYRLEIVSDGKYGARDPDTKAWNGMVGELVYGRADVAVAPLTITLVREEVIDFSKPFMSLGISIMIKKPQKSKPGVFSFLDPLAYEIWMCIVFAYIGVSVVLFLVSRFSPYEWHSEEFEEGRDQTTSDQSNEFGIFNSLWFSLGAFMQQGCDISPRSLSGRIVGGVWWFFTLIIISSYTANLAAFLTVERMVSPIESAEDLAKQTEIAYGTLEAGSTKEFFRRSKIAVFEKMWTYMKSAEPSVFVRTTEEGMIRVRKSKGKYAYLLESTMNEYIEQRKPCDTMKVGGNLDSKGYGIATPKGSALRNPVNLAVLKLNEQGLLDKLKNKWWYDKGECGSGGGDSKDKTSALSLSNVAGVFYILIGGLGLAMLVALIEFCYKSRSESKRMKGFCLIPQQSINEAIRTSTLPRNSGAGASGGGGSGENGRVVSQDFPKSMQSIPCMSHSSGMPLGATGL

Structure (SMILES): NCCCNCCCCNCCC(=O)NCCCCCNC(=O)[C@H](CC(N)=O)NC(=O)Cc1c[nH]c2ccccc12
- IC50 [1]: 0.28 nM
- IC50 [2]: 0.82 nM
- IC50 (Glutamate receptor 1): 27 nM
- IC50 [3]: 150 nM

Structure (SMILES): N=C(N)NCCC[C@H](N)C(=O)NCCCCNCCC(=O)NCCCCCNC(=O)[C@H](CC(N)=O)NC(=O)Cc1ccc(O)cc1O [NEPHILA SPIDER TOXIN 3]
- IC50 [2]: 164 nM
- IC50 (Glutamate receptor 1): 137 nM
- IC50 [3]: 5410 nM

Structure (SMILES): NCCCNCCCCNCCC(=O)NCCCCCNC(=O)[C@H](CC(N)=O)NC(=O)Cc1ccc(O)cc1O [JORO SPIDER TOXIN 3]
- IC50 [2]: 19 nM
- IC50 (Glutamate receptor 1): 65 nM
- IC50 [3]: 1710 nM

Structure (SMILES): N=C(N)NCCC[C@H](N)C(=O)NCCCNCCCNCCCCCNC(=O)[C@H](CC(N)=O)NC(=O)Cc1ccc(O)cc1O
- IC50 (Glutamate receptor 1): 135 nM
- IC50 [3]: 177 nM

Structure (SMILES): NCCCNCCCCNCCC(=O)NCCCCCNC(=O)[C@H](CC(N)=O)NC(=O)Cc1c[nH]c2cccc(O)c12
- IC50 [1]: 0.19 nM
- IC50 [2]: 0.33 nM
- IC50 (Glutamate receptor 1): 51 nM
- IC50 [3]: 1390 nM

Structure (SMILES): C[C@H](NC(=O)CNC(=O)[C@@H](N)CCCNC(=N)N)C(=O)NCCCCNCCC(=O)NCCCCCNC(=O)[C@H](CC(N)=O)NC(=O)Cc1ccc(O)cc1O
- IC50 [2]: 2580 nM
- IC50 (Glutamate receptor 1): 1080 nM
- IC50 [3]: > 10000 nM
